For orientation: T/C means the ratio of treated to control.

Experiment [1] concerns L1210. The experiment can be described thus: Tested for in vivo weight change against murine L1210 leukemia at the dose of 5.0 mg/kg per injection in experiment 2. In kind it is functional, organism-based. The following applies: Mus musculus. The method, boiled down:
(§1)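 Leukemia life-span assays used CD2F1 (Balb/c × DBA/2F1) mice weighing 18–22 g. Cells were inoculated IP on day 0, and compounds in 0.9% saline were given IP, dosed by average cage weight. Weight change is the difference in mean group weight between the last and first treatment days.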

The subject of experiment [2] is L1210. The experiment can be described thus: Tested for the ratio of number of survivors / total number after 60 days at the dose of 6.0 mg/kg per injection against murine L1210 Pt-resistant leukemia. The following applies: Mus musculus. It is filed as functional, organism-based. The method, boiled down:
(§2)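 CD2F1 (Balb/c × DBA/2F1) mice, 18–22 g, randomized and inoculated IP with counted leukemia cells on day 0, then re-randomized. Three IP treatments, dissolved in 0.9% saline and dosed on average cage weight, with dose in mg/kg per injection across a full toxic-to-ineffective range. Median life span and %T/C were recorded. Survivors at 60 days were counted as cured and excluded from %T/C.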

Experiment [3] relates to L1210. The experiment can be described thus: Tested for median life span against solid tumor L1210 Pt-resistant leukemia at 4.0 mg/kg per injection in experiment 1. The following applies: Mus musculus. It is filed as functional, organism-based. The method, boiled down:
(§3)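 CD2F1 mice weighing 18–22 g were inoculated IP with leukemia cells on day 0. Compounds in 0.9% saline were given IP in three injections, dosed by average cage weight, over a dose range from toxic to ineffective. Median life span was recorded, with cause of death assessed at necropsy and 60-day survivors counted as cured.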

The test system of experiment [4] is L1210. The experiment can be described thus: Tested for median life span against solid tumor L1210 leukemia at 10 mg/kg per injection in experiment 2. In kind it is functional, organism-based. The settings on record: Mus musculus. The method, boiled down:
as §3

Experiment [5] concerns L1210. The experiment can be described thus: Tested for median life span against solid tumor L1210 leukemia at 6.0 mg/kg per injection in experiment 1. It is filed as functional, organism-based. The following applies: Mus musculus. The method, boiled down:
as §3

Experiment [6] relates to L1210. The experiment can be described thus: Tested for the ratio of treated and control against solid tumor murine L1210 leukemia 5.0 mg/kg per injection in experiment 2; T/C. In kind it is functional, organism-based. The following applies: Mus musculus. Put shortly: (§4)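 Murine leukemia life span assay in CD2F1 (Balb/c × DBA/2F1) mice, 18–22 g, randomized, with IP tumor cell inoculation on day 0. Depending on the model, the inoculum was 1 × 10^4 cells with IP dosing on days 3, 7 and 11, or 1 × 10^6 cells with IP dosing on days 1, 5 and 9. Drug was given in 0.9% saline, mg/kg per injection, by average cage weight. Read-outs were median day of death and %T/C. Mice alive 60 days after treatment counted as cured and were excluded.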

For experiment [7], the system named is L1210. The experiment can be described thus: Tested for the ratio of treated and control against solid tumor murine L1210 Pt-resistant leukemia 10 mg/kg per injection in experiment 2; T/C. The settings on record: Mus musculus. In kind it is functional, organism-based. Put shortly:
as §4

Experiment [8] concerns L1210. The experiment can be described thus: Tested for the ratio of treated and control against solid tumor murine L1210 Pt-resistant leukemia 6.0 mg/kg per injection; T/C. In kind it is functional, organism-based. The following applies: Mus musculus. Put shortly:
as §4

For experiment [9], the system named is Mus musculus. The experiment can be described thus: Tested for the ratio of number of survivors / total number after 60 days at the dose of 10 mg/kg per injection against murine leukemia P388. In kind it is functional, organism-based. Put shortly:
as §2

In experiment [10] the test system is Mus musculus. The experiment can be described thus: Tested for the ratio of number of survivors / total number after 60 days at the dose of 5.0 mg/kg per injection against murine P388 Pt-resistant leukemia. It is filed as functional, organism-based. The method, boiled down: as §2
Experiment [11] deals with Mus musculus. The experiment can be described thus: Tested for in vivo weight change against murine P388 Pt-resistant leukemia at the dose of 10 mg/kg per injection. In kind it is functional, organism-based. The method, boiled down:
as §1

Experiment [12] deals with Mus musculus. The experiment can be described thus: Tested for in vivo weight change against murine P388 leukemia at the dose of 10 mg/kg per injection. It is filed as functional, organism-based. The method, boiled down: as §1
For experiment [13], the system named is Mus musculus. The experiment can be described thus: Tested for net cell kill tumor burden reduction during therapy at the dose 9.0 mg/kg in B16 melanoma. In kind it is functional, organism-based. Set-up: dose 9 mg/kg. Put shortly:
(§5)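 Solid tumor growth delay assay; B16 melanoma and M5076 sarcoma were run in B6C3F1 (C57BL/6 × C3HF1) mice of 18–22 g. Tumor fragments were implanted SC on day 0, then drug in 0.9% saline was given IP on days 1, 5, 9 or days 3, 7, 11, mg/kg per injection. T − C is the difference in days for treated and control tumors to reach 750 mg. Net log cell kill is tumor burden reduction during therapy. Cured mice were excluded.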

Experiment [14] concerns Mus musculus. The experiment can be described thus: Tested for the ratio of treated and control against solid tumor murine P388 leukemia 10 mg/kg per injection; T/C. In kind it is functional, organism-based. The method, boiled down: as §4
Experiment [15] has as its system Mus musculus. The experiment can be described thus: Tested for median life span against solid tumor P388 leukemia at 5.0 mg/kg per injection; T/C. In kind it is functional, organism-based. Put shortly: as §4
For another experiment, the system named is P388. The experiment can be described thus: Tested for in vivo weight change against murine P388 leukemia at the dose of 5.0 mg/kg per injection. It is filed as functional, organism-based. The settings on record: Mus musculus. The method, boiled down: as §1
Experiment [16] concerns M5076 sarcoma (Mus musculus). The experiment can be described thus: Tested for the ratio of treated and control tumor to reach 750 mg against murine solid tumor M5076 sarcoma 4.0 mg/kg per injection.
Experiment [17] has as its system L1210. The experiment can be described thus: Tested for median life span against solid tumor L1210 Pt-resistant leukemia at 1.5 mg/kg per injection in experiment 1. It is filed as functional, organism-based. The settings on record: Mus musculus. Put shortly:
as §3

The subject of experiment [18] is L1210. The experiment can be described thus: Tested for median life span against solid tumor L1210 Pt-resistant leukemia at 1.6 mg/kg per injection in experiment 2. The settings on record: Mus musculus. It is filed as functional, organism-based. The method, boiled down: as §3
Experiment [19] deals with L1210. The experiment can be described thus: Tested for median life span against solid tumor L1210 leukemia at 1.5 mg/kg per injection in experiment 1. In kind it is functional, organism-based. The settings on record: Mus musculus. Put shortly:
as §3

Experiment [20] has as its system L1210. The experiment can be described thus: Tested for the ratio of number of survivors / total number after 60 days at the dose of 1.6 mg/kg per injection against murine L1210 Pt-resistant leukemia in experiment 2. It is filed as functional, organism-based. The settings on record: Mus musculus. Put shortly:
as §2

Experiment [21] concerns L1210. The experiment can be described thus: Tested for the ratio of number of survivors / total number after 60 days at the dose of 3.0 mg/kg per injection against murine leukemia L1210 experiment 1. The following applies: Mus musculus. In kind it is functional, organism-based. Put shortly: as §2
Experiment [22] concerns L1210. The experiment can be described thus: Tested for median life span against solid tumor L1210 leukemia at 2.5 mg/kg per injection in experiment 2. In kind it is functional, organism-based. The following applies: Mus musculus. Put shortly:
as §3

Experiment [23] deals with L1210. The experiment can be described thus: Tested for median life span against solid tumor L1210 leukemia at 3.0 mg/kg per injection in experiment 1. It is filed as functional, organism-based. The following applies: Mus musculus. Put shortly:
as §3

In experiment [24] the test system is L1210. The experiment can be described thus: Tested for the ratio of treated and control against solid tumor murine L1210 leukemia 3.0 mg/kg per injection in experiment 1; T/C. It is filed as functional, organism-based. The following applies: Mus musculus. The method, boiled down:
as §4

Experiment [25] relates to L1210. The experiment can be described thus: Tested for the ratio of treated and control against solid tumor murine L1210 Pt-resistant leukemia 1.5 mg/kg per injection in experiment 1; T/C. The following applies: Mus musculus. In kind it is functional, organism-based. The method, boiled down:
as §4

For experiment [26], the system named is L1210. The experiment can be described thus: Tested for the ratio of treated and control against solid tumor murine L1210 leukemia 1.5 mg/kg per injection in experiment 1; T/C. It is filed as functional, organism-based. The settings on record: Mus musculus. Put shortly:
as §4

Experiment [27] deals with L1210. The experiment can be described thus: Tested for the ratio of treated and control against solid tumor murine L1210 leukemia 2.5 mg/kg per injection in experiment 2; T/C. The settings on record: Mus musculus. In kind it is functional, organism-based. Put shortly: as §4
Experiment [28] concerns Mus musculus. The experiment can be described thus: Tested for the ratio of number of survivors / total number after 60 days at the dose of 2.3 mg/kg per injection against murine P388 Pt-resistant leukemia. It is filed as functional, organism-based. Put shortly:
as §2

Experiment [29] concerns Mus musculus. The experiment can be described thus: Tested for the ratio of treated and control tumor to reach 750 mg against murine solid tumor M5076 sarcoma 4.0 mg/kg per injection. In kind it is functional, organism-based. Put shortly:
as §5

Experiment [30] has as its system Mus musculus. The experiment can be described thus: Tested for the ratio of treated and control tumor to reach 750 mg against murine solid tumor colon carcinoma 2.5 mg/kg per injection. In kind it is functional, organism-based.
The test system of experiment [31] is Mus musculus. The experiment can be described thus: Tested for in vivo weight change against murine B16 melanoma at the dose of 4.0 mg/kg per injection. It is filed as functional, organism-based. The method, boiled down:
(§6)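 B6C3F1 (C57BL/6 × C3HF1) mice weighing 18–22 g received trocar tumor fragments SC on day 0. Compounds in 0.9% saline were given IP on a three-injection schedule, dosed by average cage weight. Weight change is the maximum treatment-related weight loss during the growth-delay assay.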

Experiment [32] relates to Mus musculus. The experiment can be described thus: Tested for in vivo weight change against murine M5076 sarcoma at the dose of 4.0 mg/kg per injection. In kind it is functional, organism-based. The method, boiled down:
as §6

In the next experiment the test system is M5076. The experiment can be described thus: Tested for net cell kill tumor burden reduction during therapy at the dose 4.0 mg/kg in M5076 sarcoma. In kind it is functional, organism-based. Details: dose 4 mg/kg. The following applies: Mus musculus.

Consider CISPLATIN, for which the Weight change in the experiment on L1210 [1] was 0.5 g; in the experiment on Mus musculus [11], -5.9 g; in the experiment with Mus musculus [12] it was -5.5 g; in the experiment on P388 it was 0.2 g. The Survivors with L1210 [2] worked out at 0; with Mus musculus [9] it was 3; in the experiment with Mus musculus [10] it was 0. Further, the MLS in the experiment on L1210 [3] was 11.1 days; with L1210 [4] it was 18.5 days; in the experiment with L1210 [5], 18.5 days. The values for the Ratio in the experiment with L1210 [6], in the experiment on L1210 [7] and with L1210 [8] were 172%, 120% and 118%, respectively. In the experiment with Mus musculus [13], this substance gave a Log net cell kill of -0.4. In addition, the T/C in the experiment on Mus musculus [14] came out at 86%; in the experiment with Mus musculus [15] it was 261%. The T-C in experiment [16] was 15.9 days.
With [Pt(cis-1,4-dach)CL2], the MLS was determined as 15.7 days in the experiment on L1210 [17]; 15 days in the experiment on L1210 [18]; 23 days with L1210 [19]; 22.5 days with L1210 [22]; 21.5 days with L1210 [23]. Also, the 60-day survivors in the experiment with L1210 [20] was 1; with L1210 [21], 1; with Mus musculus [28], 0. The Ratio in the experiment on L1210 [24] was 203%; in the experiment with L1210 [25], 154%; with L1210 [26], 217%; with L1210 [27], 242%. Besides, the figures for the T-C with Mus musculus [29] and in the experiment on Mus musculus [30] were 13.5 days and 3.8 days, respectively. Further, the Weight change is -2.6 g with Mus musculus [31] and -5.5 g with Mus musculus [32]. The Log net cell kill in the experiment with M5076 was determined as 0.6.

The record behind these values is ChEMBL document CHEMBL1127616, “Synthesis, structural characterization, and antitumor properties of a novel class of large-ring platinum(II) chelate complexes incorporating the cis-1,4-diaminocyclohexane ligand in a unique locked boat conformation” (J Med Chem, 1994).
